According to ChEMBL document CHEMBL4689842, “EUbOPEN Chemogenomics Library wave 1” (2021):
“And” between values parts separate entries of the source, which are not always exact repeats. Identical values can stand only once.

System: Fibroblast
Experiment: Multiplex assay against human fibroblast
Assay type: toxicity, cell-based
Conditions: 1 µM, compound concentration 1 uM
How it was run: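 Tubulin, mitochondrial-mass and membrane-permeability phenotypes are per cents of healthy-nucleus cells. Cells were gated by CellPathfinder machine learning into Hoechst high-intensity objects or normal cells, normal cells into healthy, pyknosed or fragmented nuclei, and pyknosed cells into mitotic or apoptotic. Before that, live cells stained at seeding with Hoechst33342, BioTracker Green Microtubule Cytoskeleton Dye, MitoTracker Red and Annexin V Alexa Fluor 680 were imaged on a CQ1 microscope at 37°C and 5% CO2 after compound addition.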

Structure (SMILES): C[C@]1(O)C[C@@H](c2nc(-c3ccc4ccc(-c5ccccc5)nc4c3)c3c(N)nccn32)C1 [LINSITINIB]
- Population Apoptotic (%) (12 h, replicate 1): 56% and 93%
- Population Fragmented Nuclei (%) (12 h, replicate 1): 43% and 32%
- Population Healthy Nuclei (%) (12 h, replicate 1): 44% and 50%
- Population Hoechst High Intensity Objects (%) (12 h, replicate 1): 18% and 12%
- Population Membrane Permeable-Phenotype (%) (12 h, replicate 1): 13% and 8%
- Population Mitochondria Different-Phenotype (%) (12 h, replicate 1): 1%
- Population Normal (%) (12 h, replicate 1): 81% and 87%
- Population Pyknosed Nuclei (%) (12 h, replicate 1): 11% and 17%
- Total Cell Count (12 h, replicate 1): 345 and 206
- Population Apoptotic (%) (12 h, replicate 2): 40% and 66%
- Population Fragmented Nuclei (%) (12 h, replicate 2): 56% and 76%
- Population Healthy Nuclei (%) (12 h, replicate 2): 31% and 18%
- Population Hoechst High Intensity Objects (%) (12 h, replicate 2): 45% and 43%
- Population Membrane Permeable-Phenotype (%) (12 h, replicate 2): 0% and 9%
- Population Mitotic Cells (%) (12 h, replicate 2): 60% and 33%
- Population Normal (%) (12 h, replicate 2): 54% and 56%
- Population Pyknosed Nuclei (%) (12 h, replicate 2): 12% and 5%
- Total Cell Count (12 h, replicate 2): 75 and 105
- Population Apoptotic (%) (24 h, replicate 1): 52% and 80%
- Population Fragmented Nuclei (%) (24 h, replicate 1): 47% and 33%
- Population Healthy Nuclei (%) (24 h, replicate 1): 44% and 51%
- Population Hoechst High Intensity Objects (%) (24 h, replicate 1): 22% and 12%
- Population Membrane Permeable-Phenotype (%) (24 h, replicate 1): 9%
- Population Mitochondria Different-Phenotype (%) (24 h, replicate 1): 2% and 4%
- Population Mitotic Cells (%) (24 h, replicate 1): 47% and 20%
- Population Normal (%) (24 h, replicate 1): 77% and 87%
- Population Pyknosed Nuclei (%) (24 h, replicate 1): 8% and 14%
- Total Cell Count (24 h, replicate 1): 364 and 202
- Population Apoptotic (%) (24 h, replicate 2): 50%
- Population Fragmented Nuclei (%) (24 h, replicate 2): 58% and 75%
- Population Healthy Nuclei (%) (24 h, replicate 2): 37% and 21%
- Population Hoechst High Intensity Objects (%) (24 h, replicate 2): 33% and 52%
- Population Membrane Permeable-Phenotype (%) (24 h, replicate 2): 21% and 18%
- Population Mitotic Cells (%) (24 h, replicate 2): 50%
- Population Normal (%) (24 h, replicate 2): 66% and 47%
- Population Pyknosed Nuclei (%) (24 h, replicate 2): 3%
- Total Cell Count (24 h, replicate 2): 77 and 109
